From PubChem
Bcl-xL primary: Bcl-xL (human) inhibition. AID 2129. 320,000 compounds, 0.7% hits. inhibition, % at 10.9 µM. Q07817. GST-Bcl-xL / FITC-Bim BH3 peptide fluorescence polarization;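 active = inhibition above the mean of all tested compounds plus 3 SD, cutoff set per campaign, cut at about 30% in these data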;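 also: 0% = DMSO wells and 100% = unlabeled Bim-BH3 peptide competitor; inhibitors lower millipolarization by displacing the labeled peptide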
VIM-2 inhibitor: blocks Pseudomonas aeruginosa VIM-2 metallo-beta-lactamase; purified VIM-2, nitrocefin hydrolysis, epi-absorbance fluorescence; inhibition, % at 5.6 µM; 290,000 compounds, 0.89% hits;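 active = inhibition above the mean of all tested compounds plus 3 SD, cutoff set per screening run, cut at about 7.5% in these data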;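 also: red hydrolysis product quenches plate fluorescence so inhibitors raise well fluorescence; 0% = enzyme with DMSO and 100% = DMSO without enzyme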
GLD-1 TGE inh: GLD-1-TGE RNA interaction inhibition (C. elegans); Q17339; purified GLD-1 + fluorescein TGE RNA, fluorescence polarization; inhibition, % at 5.96 µM; 320,000 compounds, 0.44% hits;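 active = percent inhibition above a per-plate cutoff, the plate mean of test compounds plus 3 SD, cut at about 30% in these data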;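 also: 0% = DMSO wells with GLD-1 and probe and 100% = wells lacking GLD-1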
Target sequence (Q17339 whole entry, looked up): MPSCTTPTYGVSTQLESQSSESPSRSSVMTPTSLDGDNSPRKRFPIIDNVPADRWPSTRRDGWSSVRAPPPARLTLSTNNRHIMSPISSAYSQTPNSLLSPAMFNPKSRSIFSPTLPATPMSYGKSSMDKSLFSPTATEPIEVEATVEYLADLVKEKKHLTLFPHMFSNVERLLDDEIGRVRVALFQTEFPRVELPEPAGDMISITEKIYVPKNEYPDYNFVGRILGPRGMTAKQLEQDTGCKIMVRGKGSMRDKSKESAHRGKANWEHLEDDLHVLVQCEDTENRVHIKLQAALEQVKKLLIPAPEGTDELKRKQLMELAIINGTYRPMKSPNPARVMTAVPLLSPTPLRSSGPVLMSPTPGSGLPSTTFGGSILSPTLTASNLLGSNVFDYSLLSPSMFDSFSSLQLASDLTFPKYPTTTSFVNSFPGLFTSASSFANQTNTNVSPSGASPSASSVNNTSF
MEX-5 binding: C. elegans MEX-5 TCR-2 RNA binding activity; Q9XUB2; MEX-5/FITC-TCR2 RNA binding, fluorescence polarization; hits give low values; activity score (negative = inhibition of binding), % at 10 µM; 300,000 compounds, 0.38% hits; AID 1832;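 active = inhibition past about -25% in most replicates, and total fluorescence under double the plate's negative control median, limit read from the data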;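 also: 0% = DMSO and -100% = 5 µM competing unlabeled TCR2 RNA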
EBV gp42 inh: EBV gp42 inhibition; Q1HVG2; Fluorescence polarization binding assay, mP read-out; inhibition, % (tested at 21.74 µM); 220,000 compounds, 0.42% hits; AID 1085; in the data active = inhibition above about 50%
Target sequence (Q1HVG2 whole entry, looked up): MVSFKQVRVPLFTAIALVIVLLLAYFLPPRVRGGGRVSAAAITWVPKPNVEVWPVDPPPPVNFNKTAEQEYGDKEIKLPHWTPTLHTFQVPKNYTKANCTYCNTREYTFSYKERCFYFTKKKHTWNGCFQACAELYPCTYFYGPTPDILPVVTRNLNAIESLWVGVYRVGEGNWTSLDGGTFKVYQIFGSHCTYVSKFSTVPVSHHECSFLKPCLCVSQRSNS
IMP-1 inh-1: inhibitors of Pseudomonas aeruginosa IMP-1 metallo-beta-lactamase; purified IMP-1, nitrocefin hydrolysis, epi-absorbance fluorescence; inhibition, % at 5.6 µM; 290,000 compounds, 0.45% hits; AID 1556;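 active = inhibition above the mean plus 3 SD of all compounds in the same screening run, cut at about 4.5% in these data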;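 also: 0% = IMP-1 with DMSO and 100% = DMSO wells lacking enzyme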
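Test system: recombinant IMP-1 enzyme, purified / Medium: HEPES buffer pH 7.1 with ZnSO4 and Brij 35 / Doses: single dose, 5.6 µM / Times: 25 °C, 15 min preincubation, 25 min reaction / Detection: Epi-absorbance via hydrolysed-nitrocefin quenching of white-plate fluorescence, 480/530 nm, EDTA stop / Evaluation: percent inhibition from optical density relative to buffer-blank wells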
IMP-1 inh-2: selectivity counter-screen for VIM-2 inhibitors: IMP-1 metallo-beta-lactamase inhibitors | shares compounds with VIM-2 inhibitor | AID 1856 | inhibition, % at 5.6 µM | purified IMP-1, nitrocefin hydrolysis, epi-absorbance fluorescence | 1,300 tested, under 10 active; call rule not given here;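 also: 0% = enzyme with vehicle and 100% = vehicle without enzyme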
VIM-2 FRET ctr: counter-screen for VIM-2 inhibitors: epi-absorbance artifacts via FRET | shares compounds with VIM-2 inhibitor | purified VIM-2, CCF2 FRET substrate hydrolysis | inhibition, % at 5.6 µM | 1,300 compounds, 23% hits | AID 1857;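 active = inhibition above the mean of all tested compounds plus 3 SD, cut at about 19% in these data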;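 also: 0% = VIM-2 plus DMSO and 100% = no enzyme wells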
TEM-1 counter: blocks E. coli TEM-1 beta-lactamase in VIM-2 selectivity screen | 1,300 compounds, 3% hits | shares compounds with VIM-2 inhibitor | inhibition, % at 5.6 µM | Purified TEM-1, nitrocefin hydrolysis, epi-absorbance fluorescence;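 active = inhibition above that campaign's mean inhibition plus 3 SD, cut at about 0.46% in these data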;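 also: 0% = TEM-1 with DMSO and 100% = TEM-1 with 100 µM potassium clavulanate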
VIM-2 inh conf: confirmation of P. aeruginosa VIM-2 metallo-beta-lactamase inhibitors | shares compounds with VIM-2 inhibitor | purified VIM-2, nitrocefin hydrolysis, epi-absorbance | inhibition, % at 5.6 µM | 1,300 compounds, 96% hits;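 active = inhibition of the VIM-2 beta-lactamase enzyme above about 11% from the earlier first-round screen, limit read from the data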;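 also: 0% = VIM-2 with DMSO and 100% = buffer wells without enzyme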
* = called active by the depositor; / = no result shown. An excerpt weighted towards active compounds, which were near 2.2% of everything screened.

SMILES	Bcl-xL primary	VIM-2 inhibitor	GLD-1 TGE inh	MEX-5 binding	EBV gp42 inh	IMP-1 inh-1	IMP-1 inh-2	VIM-2 FRET ctr	TEM-1 counter	VIM-2 inh conf
Cc1ccc(C(=O)NC(=S)Nc2ccc(S(=O)(=O)N3CCN(C)CC3)cc2)cc1	8	31*	5	-2	-16	-2	-2	0	-8	63*
CCCCCCCCOc1ccc(C(=O)O)cc1	6	/	4	/	/	/	/	/	/	/
CCN1CCN(C(=O)CSc2cc(=O)n(C)c3ccccc23)CC1	0	37*	-2	3	-5	-3	-2	-2	-5	56*
COc1ccc(CCn2c(=N)c(C(=O)NCC3CCCO3)cc3c(=O)n4ccccc4nc32)cc1OC (stereo not drawn)	3	14*	-12	2	/	-2	-2	-1	-5	21*
CN1CCN(C(=O)CSc2cc(=O)n(C)c3ccccc23)CC1	-1	31*	3	-1	6	-3	-2	1	-5	49*
Cc1cc(C)c2oc(=O)cc(CN3CCN(Cc4ccccc4)CC3)c2c1	3	1	-2	2	/	-1	/	/	/	/
Cc1ccc(C)c(S(=O)(=O)N(C)C2(C)CCS(=O)(=O)C2)c1 (stereo not drawn)	6	/	7	-1	/	/	/	/	/	/
COC(=O)c1sc2ccccc2c1N	4	0	-10	0	-15	-3	/	/	/	/
COc1ccc(-c2cc(=O)oc3cc(OCC(=O)NCCCn4ccnc4)ccc23)cc1	3	7	-1	3	/	-2	/	/	/	/
Cn1c(NC(=O)c2ccccc2C(F)(F)F)cc(=O)n(C)c1=O	3	0	162*	-2	4	-5	/	/	/	/
CCc1cc(=O)oc2cc(C)cc(OC(C)C(=O)NCCCn3ccnc3)c12 (stereo not drawn)	-2	36*	-5	2	/	-3	-3	-9	-4	49*
ClC(Cl)(Cl)c1nc2ccccc2n2nncc12	2	24*	6	0	/	-2	-2	0	-6	38*
Cc1ccc(CNc2c(C=O)c(=O)[nH]c3ccccc23)cc1	3	14*	11	1	/	-3	-3	31*	-5	21*
CN(C)CCN(Cc1ccco1)C(=O)c1cc2c(Cl)nc3ccccc3c2s1	5	13*	3	0	-14	-1	-2	0	-4	36*
CC(C)(C)C(=O)[C@@H]1[C@@H]2C(=O)N(c3ccc4c(c3)OCCO4)C(=O)[C@@H]2C2c3ccccc3C=CN21 (stereo partly drawn)	-2	1	-3	2	24	-1	/	/	/	/
CN(C)C(=O)c1cn(N(C)c2ncc(C(F)(F)F)cc2Cl)c(=O)c2ccccc12	4	-7	-12	2	-18	-3	/	/	/	/
COc1ccc(NC(=O)COc2cccc3c2CCN(Cc2cccnc2)C3=O)c(OC)c1	11	14*	0	-1	/	0	-2	-5	-5	23*
COc1ccc(Nc2nc(N3CCN(C)CC3)nc3ccccc23)c(OC)c1	9	16*	9	-4	-2	-1	-3	0	-7	28*
CCCCNC(=O)c1cc2c(=O)n3cccc(C)c3nc2s1	-2	21*	-2	-1	/	-4	-3	-11	-5	25*
Nc1cc(N)nc(SCCN2CCCCC2)n1	2	0	-8	-1	-8	0	/	/	/	/
COc1cc(-c2nc3ccccn3c2/N=C/c2ccc(F)cc2)ccc1O	4	2	-2	-2	8	1	/	/	/	/
Cc1ccc(CN2CC(C(=O)N(Cc3nnc(-c4ccccc4Cl)o3)C3CC3)CC2=O)cc1 (stereo not drawn)	4	/	-6	0	/	/	/	/	/	/
O=[N+]([O-])c1cccc(S(=O)(=O)Nc2nc3ccccc3nc2Nc2cccc(S(=O)(=O)N3CCCCC3)c2)c1	/	-1	/	-1	-4	0	/	/	/	/
COc1cccc(-c2nnc3sc(-c4cccs4)nn23)c1	9	1	-2	/	-12	0	/	/	/	/
CCCCn1c(N)c(N(CC)C(=O)C2CCN(C(=O)c3ccccc3C)CC2)c(=O)[nH]c1=O	-8	/	4	/	/	/	/	/	/	/
SMILES	Bcl-xL primary	VIM-2 inhibitor	GLD-1 TGE inh	MEX-5 binding	EBV gp42 inh	IMP-1 inh-1	IMP-1 inh-2	VIM-2 FRET ctr	TEM-1 counter	VIM-2 inh conf
COc1ccc(CCn2c(=N)c(C(=O)NC3CCCC3)cc3c(=O)n4ccccc4nc32)cc1	3	3	-3	1	/	-2	/	/	/	/
CCOC(=O)CSc1nc(-c2ccccn2)ncc1OC	2	17*	5	0	0	-5	-4	-25	-4	25*
CCN(CC)CCCNc1nc(SC)nc2sc3c(c12)CCN(C)C3	71*	13*	-28	0	/	-1	-3	-2	-5	21*
CCOC(=O)c1cnc(-n2nc(C)cc2C)nc1NCc1ccccc1	-1	36*	4	-1	-8	-4	-5	-38	-5	50*
CC(=O)OCC[C@H](NS(=O)(=O)OCC(Cl)(Cl)Cl)c1ccccc1	8	-2	1	2	/	-4	/	/	/	/
COc1ccc(-c2n[nH]c(=S)n2-c2ccc(C)cc2)cc1OC	-16	2	-1	0	/	-2	/	/	/	/
O=C(CSc1nc(-c2ccccc2)nc2ccccc12)Nc1cccc(C(=O)O)c1	6	-2	-5	-1	-8	-2	/	/	/	/
Cc1ccc(S(=O)(=O)NCCC(=O)NNC(=O)COc2ccccc2Cl)cc1C	-3	/	2	/	/	/	/	/	/	/
O=C(NCc1nnc2c3ccccc3c(-c3ccccc3)nn12)c1ccccc1Cl	-4	17*	-2	1	-17	0	-3	-5	-4	27*
CN(C)CCNC(=O)c1cc2c(=O)n(C)c3ccccc3c2n1C	5	17*	7	-2	0	-3	-2	4	-6	28*
Cc1c(CC(=O)O)c(=O)oc2c(C)c3occ(-c4ccccc4)c3cc12	10	15*	2	-2	/	1	1	2	-10	21*
Cc1cc(Cn2nnnc2-c2ccncc2)cc(C)c1O	4	-3	5	-1	/	-2	/	/	/	/
CNC(=O)c1c(NC(=O)c2ccc(S(=O)(=O)N3CCCCC3C)cc2)sc2c1CCN(C)C2 (stereo not drawn)	0	22*	-4	-26*	/	3	-3	2	-6	30*
